Reference: ChEMBL document CHEMBL4138262, “Antineoplastic Agents. 606. The Betulastatins” (2018)
Values after ≈ are worked out from the molar mass of the structure shown.

Columns and labels:
Format in all cases: functional
BXPC-3 = assay: Growth inhibition of human BxPC3 cells after 48 hrs by SRB assay; conditions: BXPC-3, 48 h
Outline: (§1)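 Cells in RPMI1640 with 5% fetal bovine serum were seeded in 96-well plates and incubated 24 h before serial dilutions of compound were added. After 48 h, plates were TCA-fixed, stained with sulforhodamine B and read on a microplate reader. Five serial dilutions were tested, with optical density in duplicate per end point. GI50 was calculated from optical density as the concentration halving net protein increase.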

MCF7 = assay: Growth inhibition of human MCF7 cells after 48 hrs by SRB assay; conditions: MCF7, 48 h; outline: as §1
SF-268 = assay: Growth inhibition of human SF268 cells after 48 hrs by SRB assay; conditions: SF-268, 48 h; outline: as §1
NCI-H460 = assay: Growth inhibition of human NCI-H460 cells after 48 hrs by SRB assay; conditions: NCI-H460, 48 h; outline: as §1
KM-20L2 = assay: Growth inhibition of human KM20L2 cells after 48 hrs by SRB assay; conditions: KM-20L2, 48 h; outline: as §1
DU-145 = assay: Growth inhibition of human DU145 cells after 48 hrs by SRB assay; conditions: DU-145, 48 h; outline: as §1

SMILES	GI50 (BXPC-3) [µg/mL]	GI50 (MCF7) [µg/mL]	GI50 (NCI-H460) [µg/mL]	GI50 (DU-145) [µg/mL]	GI50 (SF-268) [µg/mL]	GI50 (KM-20L2) [µg/mL]
C=C(CBr)[C@@H]1CC[C@]2(COC(C)=O)CC[C@]3(C)[C@H](CC[C@@H]4[C@@]5(C)CC[C@H](OC(C)=O)C(C)(C)[C@@H]5CC[C@]43C)[C@@H]12	> 10	> 10	> 10	> 10	> 10	> 10
C=C(C)[C@@H]1CC[C@]2(COC(C)=O)CC[C@]3(C)[C@H](CC[C@@H]4[C@@]5(C)CC[C@H](N)C(C)(C)[C@@H]5CC[C@]43C)[C@@H]12	1.1 (≈ 2.27 µM)	0.2 (≈ 0.413 µM)	0.21 (≈ 0.434 µM)	0.13 (≈ 0.269 µM)	0.21 (≈ 0.434 µM)	0.35 (≈ 0.723 µM)
C=C(C)[C@@H]1CC[C@]2(C=O)CC[C@]3(C)[C@H](CC[C@@H]4[C@@]5(C)CC[C@H](OC(C)=O)C(C)(C)[C@@H]5CC[C@]43C)[C@@H]12	> 10	> 10	> 10	> 10	> 10	> 10
C=C(CN)[C@@H]1CC[C@]2(CO)CC[C@]3(C)[C@H](CC[C@@H]4[C@@]5(C)CC[C@H](O)C(C)(C)[C@@H]5CC[C@]43C)[C@@H]12	3 (≈ 6.55 µM)	3.1 (≈ 6.77 µM)	4 (≈ 8.74 µM)	2.1 (≈ 4.59 µM)	4.2 (≈ 9.18 µM)	2.9 (≈ 6.34 µM)
C=C(CN=[N+]=[N-])[C@@H]1CC[C@]2(COC(C)=O)CC[C@]3(C)[C@H](CC[C@@H]4[C@@]5(C)CC[C@H](OC(C)=O)C(C)(C)[C@@H]5CC[C@]43C)[C@@H]12	> 10	> 10	> 10	> 10	> 10	> 10
C=C(C)[C@@H]1CC[C@]2(CN)CC[C@]3(C)[C@H](CC[C@@H]4[C@@]5(C)CC[C@H](OC(C)=O)C(C)(C)[C@@H]5CC[C@]43C)[C@@H]12	1.9 (≈ 3.93 µM)	1.8 (≈ 3.72 µM)	1.9 (≈ 3.93 µM)	1.8 (≈ 3.72 µM)	1.8 (≈ 3.72 µM)	1.9 (≈ 3.93 µM)
C=C(C)[C@@H]1CC[C@]2(COC(C)=O)CC[C@]3(C)[C@H](CC[C@@H]4[C@@]5(C)CC[C@@H](N)C(C)(C)[C@@H]5CC[C@]43C)[C@@H]12	> 10	2.1 (≈ 4.34 µM)	6 (≈ 12.4 µM)	1.3 (≈ 2.69 µM)	1.2 (≈ 2.48 µM)	3 (≈ 6.2 µM)
C=C(C)[C@@H]1CC[C@]2(/C=N/O)CC[C@]3(C)[C@H](CC[C@@H]4[C@@]5(C)CC[C@H](OC(C)=O)C(C)(C)[C@@H]5CC[C@]43C)[C@@H]12	15.5 (≈ 31.1 µM)	4.5 (≈ 9.04 µM)	4.1 (≈ 8.24 µM)	> 10	13.2 (≈ 26.5 µM)	5.1 (≈ 10.2 µM)
C=C(C)[C@@H]1CC[C@]2(COC(C)=O)CC[C@]3(C)[C@H](CC[C@@H]4[C@@]5(C)CC/C(=N/O)C(C)(C)[C@@H]5CC[C@]43C)[C@@H]12	10.4 (≈ 20.9 µM)	5.9 (≈ 11.9 µM)	> 10	> 10	> 10	14.1 (≈ 28.3 µM)

The next lines start with results.

GI50 (BXPC-3) [µg/mL]	GI50 (MCF7) [µg/mL]	GI50 (NCI-H460) [µg/mL]	GI50 (DU-145) [µg/mL]	SMILES	GI50 (SF-268) [µg/mL]	GI50 (KM-20L2) [µg/mL]
0.31 (≈ 0.287 µM)	0.21 (≈ 0.195 µM)	0.6 (≈ 0.556 µM)	0.06 (≈ 0.0556 µM)	CC[C@H](C)[C@@H]([C@@H](CC(=O)N1CCC[C@H]1[C@H](OC)[C@@H](C)C(=O)NCCN1C(=O)[C@]23CCC(C)(C)C1[C@@H]2[C@H]1CC[C@@H]2[C@@]4(C)CC[C@H](O)C(C)(C)[C@@H]4CC[C@@]2(C)[C@]1(C)CC3)OC)N(C)C(=O)[C@@H](NC(=O)[C@H](C(C)C)N(C)C)C(C)C	0.09 (≈ 0.0834 µM)	0.22 (≈ 0.204 µM)
2 (≈ 1.96 µM)	0.7 (≈ 0.685 µM)	2.1 (≈ 2.05 µM)	0.4 (≈ 0.391 µM)	C=C(C)[C@@H]1CC[C@]2(CO)CC[C@]3(C)[C@H](CC[C@@H]4[C@@]5(C)CC[C@H](NC(=O)[C@H](C)[C@@H](OC)[C@@H]6CCCN6C(=O)C[C@@H](OC)[C@H]([C@@H](C)CC)N(C)C(=O)[C@@H](NC(=O)[C@H](C(C)C)N(C)C)C(C)C)C(C)(C)[C@@H]5CC[C@]43C)[C@@H]12	0.4 (≈ 0.391 µM)	0.85 (≈ 0.831 µM)
0.6 (≈ 0.587 µM)	0.4 (≈ 0.391 µM)	> 1	0.4 (≈ 0.391 µM)	C=C(C)[C@@H]1CC[C@]2(CNC(=O)[C@H](C)[C@@H](OC)[C@@H]3CCCN3C(=O)C[C@@H](OC)[C@H]([C@@H](C)CC)N(C)C(=O)[C@@H](NC(=O)[C@H](C(C)C)N(C)C)C(C)C)CC[C@]3(C)[C@H](CC[C@@H]4[C@@]5(C)CC[C@H](O)C(C)(C)[C@@H]5CC[C@]43C)[C@@H]12	0.3 (≈ 0.293 µM)	0.31 (≈ 0.303 µM)
0.4 (≈ 0.385 µM)	0.08 (≈ 0.077 µM)	0.5 (≈ 0.481 µM)	0.04 (≈ 0.0385 µM)	C=C(CNC(=O)[C@H](C)[C@@H](OC)[C@@H]1CCCN1C(=O)C[C@@H](OC)[C@H]([C@@H](C)CC)N(C)C(=O)[C@@H](NC(=O)[C@H](C(C)C)N(C)C)C(C)C)[C@@H]1CC[C@]2(CO)CC[C@]3(C)[C@H](CC[C@@H]4[C@@]5(C)CC[C@H](O)C(C)(C)[C@@H]5CC[C@]43C)[C@@H]12	0.04 (≈ 0.0385 µM)	0.09 (≈ 0.0867 µM)
> 10	> 10	> 10	> 10	C=C(CNC(=O)[C@H](C)[C@@H](OC)[C@@H]1CCCN1C(=O)OC(C)(C)C)[C@@H]1CC[C@]2(COC(C)=O)CC[C@]3(C)[C@H](CC[C@@H]4[C@@]5(C)CC[C@H](OC(C)=O)C(C)(C)[C@@H]5CC[C@]43C)[C@@H]12	5.9 (≈ 7.27 µM)	7 (≈ 8.63 µM)
10 (≈ 9.39 µM)	4.1 (≈ 3.85 µM)	> 10	2.5 (≈ 2.35 µM)	C=C(C)[C@@H]1CC[C@]2(COC(C)=O)CC[C@]3(C)[C@H](CC[C@@H]4[C@@]5(C)CC[C@H](NC(=O)[C@H](C)[C@@H](OC)[C@@H]6CCCN6C(=O)C[C@@H](OC)[C@H]([C@@H](C)CC)N(C)C(=O)[C@@H](NC(=O)[C@H](C(C)C)N(C)C)C(C)C)C(C)(C)[C@@H]5CC[C@]43C)[C@@H]12	3.8 (≈ 3.57 µM)	7 (≈ 6.58 µM)
> 10	> 10	> 10	> 10	C=C(C)[C@@H]1CC[C@]2(COC(C)=O)CC[C@]3(C)[C@H](CC[C@@H]4[C@@]5(C)CC[C@H](NC(=O)[C@H](C)[C@@H](OC)[C@@H]6CCCN6C(=O)OC(C)(C)C)C(C)(C)[C@@H]5CC[C@]43C)[C@@H]12	> 10	> 10
3.8 (≈ 3.39 µM)	3.6 (≈ 3.21 µM)	5.1 (≈ 4.55 µM)	0.39 (≈ 0.348 µM)	CC[C@H](C)[C@@H]([C@@H](CC(=O)N1CCC[C@H]1[C@H](OC)[C@@H](C)C(=O)NCCN1C(=O)[C@]23CCC(C)(C)C1[C@@H]2[C@H]1CC[C@@H]2[C@@]4(C)CC[C@H](OC(C)=O)C(C)(C)[C@@H]4CC[C@@]2(C)[C@]1(C)CC3)OC)N(C)C(=O)[C@@H](NC(=O)[C@H](C(C)C)N(C)C)C(C)C	1.3 (≈ 1.16 µM)	3.1 (≈ 2.76 µM)
> 10	9 (≈ 12.4 µM)	> 10	> 10	C=C(CNC(=O)[C@H](C)[C@@H](OC)[C@@H]1CCCN1C(=O)OC(C)(C)C)[C@@H]1CC[C@]2(CO)CC[C@]3(C)[C@H](CC[C@@H]4[C@@]5(C)CC[C@H](O)C(C)(C)[C@@H]5CC[C@]43C)[C@@H]12	> 10	> 10
> 10	> 10	> 10	> 10	C=C(C)[C@@H]1CC[C@]2(CNC(=O)[C@H](C)[C@@H](OC)[C@@H]3CCCN3C(=O)OC(C)(C)C)CC[C@]3(C)[C@H](CC[C@@H]4[C@@]5(C)CC[C@H](OC(C)=O)C(C)(C)[C@@H]5CC[C@]43C)[C@@H]12	> 10	> 10
4.1 (≈ 3.85 µM)	3.6 (≈ 3.38 µM)	4.2 (≈ 3.95 µM)	3.7 (≈ 3.48 µM)	C=C(C)[C@@H]1CC[C@]2(CNC(=O)[C@H](C)[C@@H](OC)[C@@H]3CCCN3C(=O)C[C@@H](OC)[C@H]([C@@H](C)CC)N(C)C(=O)[C@@H](NC(=O)[C@H](C(C)C)N(C)C)C(C)C)CC[C@]3(C)[C@H](CC[C@@H]4[C@@]5(C)CC[C@H](OC(C)=O)C(C)(C)[C@@H]5CC[C@]43C)[C@@H]12	2.6 (≈ 2.44 µM)	2.4 (≈ 2.25 µM)
8 (≈ 7.13 µM)	6.3 (≈ 5.61 µM)	> 10	3 (≈ 2.67 µM)	C=C(CNC(=O)[C@H](C)[C@@H](OC)[C@@H]1CCCN1C(=O)C[C@@H](OC)[C@H]([C@@H](C)CC)N(C)C(=O)[C@@H](NC(=O)[C@H](C(C)C)N(C)C)C(C)C)[C@@H]1CC[C@]2(COC(C)=O)CC[C@]3(C)[C@H](CC[C@@H]4[C@@]5(C)CC[C@H](OC(C)=O)C(C)(C)[C@@H]5CC[C@]43C)[C@@H]12	4 (≈ 3.56 µM)	4 (≈ 3.56 µM)
9.3 (≈ 21 µM)	> 10	7.4 (≈ 16.7 µM)	> 10	C=C(C)[C@@H]1CC[C@]2(CO)CC[C@]3(C)[C@H](CC[C@@H]4[C@@]5(C)CC[C@H](O)C(C)(C)[C@@H]5CC[C@]43C)[C@@H]12 [BETULIN]	> 10	> 10
